Our source for the Ki, Ratio Ki and Activity values is ChEMBL document CHEMBL4613327, “Sulfonamide Inhibitors of Human Carbonic Anhydrases Designed through a Three-Tails Approach: Improving Ligand/Isoform Matching and Selectivity of Action” (J Med Chem, 2020).

The structures appear in SMILES notation.

In assay [1] the target is Carbonic anhydrase 1 (Homo sapiens, UniProt P00915). Put plainly: Inhibition of human CA1 preincubated for 15 mins by stopped-flow CO2 hydration kinetic assay based Cheng-Prusoff equation analysis.
Sequence of Carbonic anhydrase 1 (P00915 whole entry): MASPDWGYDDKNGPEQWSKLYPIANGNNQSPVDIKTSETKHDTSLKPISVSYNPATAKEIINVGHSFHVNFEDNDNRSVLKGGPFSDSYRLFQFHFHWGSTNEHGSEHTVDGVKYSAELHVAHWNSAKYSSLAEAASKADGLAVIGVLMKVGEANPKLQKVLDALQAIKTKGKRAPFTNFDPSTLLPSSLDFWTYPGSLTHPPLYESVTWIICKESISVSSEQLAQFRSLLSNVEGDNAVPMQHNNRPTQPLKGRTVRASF
Assay [2] deals with Carbonic anhydrase 2 (Homo sapiens, UniProt P00918). Kind of assay: Inhibition of human CA2 preincubated for 15 mins by stopped-flow CO2 hydration kinetic assay based Cheng-Prusoff equation analysis.
For assay [3], the target named is Carbonic anhydrase 12 (Homo sapiens, UniProt O43570). Kind of assay: Inhibition of human CA12 preincubated for 15 mins by stopped-flow CO2 hydration kinetic assay based Cheng-Prusoff equation analysis.
Sequence of Carbonic anhydrase 12 (O43570 whole entry, canonical isoform): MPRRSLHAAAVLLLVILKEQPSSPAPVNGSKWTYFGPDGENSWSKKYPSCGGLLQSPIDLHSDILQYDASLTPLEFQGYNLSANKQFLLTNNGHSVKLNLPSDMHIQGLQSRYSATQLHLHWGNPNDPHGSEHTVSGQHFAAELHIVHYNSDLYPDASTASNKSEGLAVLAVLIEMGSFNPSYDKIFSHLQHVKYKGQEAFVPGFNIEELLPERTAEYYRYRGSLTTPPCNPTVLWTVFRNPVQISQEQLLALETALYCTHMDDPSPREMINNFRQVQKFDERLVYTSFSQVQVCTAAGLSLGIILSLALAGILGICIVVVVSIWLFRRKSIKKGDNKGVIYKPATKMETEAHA
Assay [4] is filed under the species Homo sapiens. Kind of assay: Selectivity index, ratio of Ki for inhibition of human CA2 to Ki for inhibition of human CA4. The method in brief: (§1)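 Ratio of Ki values. Each Ki came from stopped-flow CA-catalysed CO2 hydration with recombinant in-house hCA isoforms, phenol red 0.2 mM read at 557 nm, 20 mM Hepes pH 7.5, 20 mM Na2SO4, and CO2 1.7–17 mM. Inhibitor and enzyme were preincubated 15 min at room temperature. Initial rates, less the uncatalysed rate, were fit by nonlinear least squares with Cheng–Prusoff. Mean of ≥3 determinations.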

The species named for assay [5] is Homo sapiens. Put plainly: Selectivity index, ratio of Ki for inhibition of human CA1 to Ki for inhibition of human CA4. The method in brief: as §1
For assay [6], the species on record is Homo sapiens. Kind of assay: Selectivity index, ratio of Ki for inhibition of human CA1 to Ki for inhibition of human CA2. In a few lines:
as §1

Assay [7] relates to Oryctolagus cuniculus. Put plainly: Suppression of hypertonic saline solution-induced increase in intraocular pressure in New Zealand rabbit model of glaucoma assessed as reduction in intraocular pressure dosed as 1% eye drops formulation via direct instillation into eye conjunctive pocket measured after 60 mins post dose relative to untreated control. The class given is functional.

The species entered for assay [8] is Homo sapiens. Kind of assay: Selectivity index, ratio of Ki for inhibition of human CA4 to Ki for inhibition of human CA12. In a few lines:
as §1

Assay [9] concerns Oryctolagus cuniculus. Kind of assay: Suppression of hypertonic saline solution-induced increase in intraocular pressure in New Zealand rabbit model of glaucoma assessed as reduction in intraocular pressure dosed as 1% eye drops formulation via direct instillation into eye conjunctive pocket measured after 30 mins post dose relative to untreated control. The assay is classed as functional.

Assay [10] concerns Oryctolagus cuniculus. Put plainly: Suppression of hypertonic saline solution-induced increase in intraocular pressure in New Zealand rabbit model of glaucoma assessed as reduction in intraocular pressure dosed as 1% eye drops formulation via direct instillation into eye conjunctive pocket measured after 120 mins post dose relative to untreated control. The class given is functional.

For assay [11], the species on record is Homo sapiens. Kind of assay: Selectivity index, ratio of Ki for inhibition of human CA1 to Ki for inhibition of human CA12. The method in brief: as §1
Assay [12] is filed under the species Homo sapiens. Kind of assay: Selectivity index, ratio of Ki for inhibition of human CA2 to Ki for inhibition of human CA12. In a few lines: as §1
Assay [13] relates to Oryctolagus cuniculus. Put plainly: Suppression of hypertonic saline solution-induced increase in intraocular pressure in New Zealand rabbit model of glaucoma assessed as reduction in intraocular pressure dosed as 1% eye drops formulation via direct instillation into eye conjunctive pocket measured after 240 mins post dose relative to untreated control. The assay is classed as functional.

Assay [14] has as its target Carbonic anhydrase 4 (Homo sapiens, UniProt P22748). Kind of assay: Inhibition of human CA4 preincubated for 15 mins by stopped-flow CO2 hydration kinetic assay based Cheng-Prusoff equation analysis.

Sequence of Carbonic anhydrase 4 (P22748 whole entry): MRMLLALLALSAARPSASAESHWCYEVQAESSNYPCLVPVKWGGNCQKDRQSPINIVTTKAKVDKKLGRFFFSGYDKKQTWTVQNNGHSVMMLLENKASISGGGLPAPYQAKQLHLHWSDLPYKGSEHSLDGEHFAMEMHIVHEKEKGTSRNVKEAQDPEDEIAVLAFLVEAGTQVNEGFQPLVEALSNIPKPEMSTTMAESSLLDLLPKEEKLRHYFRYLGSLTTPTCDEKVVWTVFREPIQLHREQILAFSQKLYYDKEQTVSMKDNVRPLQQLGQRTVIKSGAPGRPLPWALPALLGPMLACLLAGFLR

Take `NS(=O)(=O)c1ccc(CCN(Cc2ccc(F)cc2)C(=O)CN(CCC(=O)O)CCc2ccccc2)cc1`: the Ki is 95.8 nM in assay [1], 23.5 nM in [2], 8.8 nM in assay [3] and 419 nM in assay [14]. The Ratio Ki in assay [4] worked out at 0.06; in [5] it was 0.2; in [6], 4.1; in assay [8], 47.6; in assay [11], 10.9; in [12] it was 2.7. In addition, the Activity in assay [7] was determined as 4.8 mmHg; in [9], 1.3 mmHg; in [10], 3.2 mmHg; in assay [13] it was 2.4 mmHg.

Take `CCN[C@H]1C[C@H](C)S(=O)(=O)c2sc(S(N)(=O)=O)cc21.Cl` [DORZOLAMIDE HYDROCHLORIDE]: the Activity in [7] is recorded as 5.4 mmHg; in assay [9] it was 1 mmHg; in [10] it was 2.8 mmHg; in assay [13], 3 mmHg.

For `NS(=O)(=O)c1ccc(CCN(Cc2ccco2)C(=O)CN(CCC(=O)O)CCc2ccccc2)cc1`, the Ki in [1] came to 79.5 nM; in [2] it was 2.4 nM; in [3], 7.1 nM; in assay [14] it was 335 nM. Also, the Ratio Ki in [4] was determined as 0.007; in [5], 0.2; in assay [6], 33.1; in assay [8], 47.3; in [11] it was 11.2; in assay [12], 0.3. Besides, the Activity in [7] is on record as 3.3 mmHg; in [10], 1 mmHg; in [13], 1.2 mmHg.

As a reminder, the Ki is a dissociation constant, usually derived from enzyme kinetics or from competition with a known ligand. High values mean lower affinity, low ones higher affinity.
